Measured values taken from ChEMBL document CHEMBL1944526, “Diamine and aminoalcohol derivatives active against Trypanosoma brucei” (Bioorg Med Chem Lett, 2012).
pEC50: −log10 of the molar value. The source made the active and inactive calls. The rule behind the calls is not given here.

Key:
[1] = test system: Trypanosoma brucei rhodesiense; assay: Antitrypanosomal activity against bloodstream form of Trypanosoma brucei rhodesiense EATRO3 after 72 hrs by alamar blue assay; format: functional, organism-based; conditions: EATRO3, 72 h
Outline: (§1)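 Bloodstream-form parasites were grown in HMI-9 with 20% heat-inactivated FBS at 37 °C and 5% CO2. They were seeded at 2 × 10^3 cells/ml (T. b. rhodesiense EATRO3) or 2 × 10^4 cells/ml (T. b. gambiense ELIANE) and exposed to a compound dilution series for 72 h. Untreated cells with matching DMSO served as controls. Alamar Blue fluorescence was read at ex 550/em 590 nm, and EC50 was derived from it.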

[2] = Selectivity index, ratio of CC50 for african green monkey Vero cells to EC50 for Trypanosoma brucei rhodesiense EATRO3; format: toxicity, cell-based; conditions: read-out: Ratio CC50/EC50
Outline: (§2)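 Vero cells were grown in DMEM with 10% heat-inactivated FBS and seeded at 5 × 10^4 cells/ml. They were exposed to 4–35 (units as printed unclear) compound concentrations for 72 h at 37 °C and 5% CO2. CC50 came from Alamar Blue fluorescence (ex 550/em 590 nm). SI = CC50 (Vero) / EC50 (parasite, 72 h Alamar Blue assay).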

[3] = test system: Trypanosoma brucei rhodesiense; assay: Antitrypanosomal activity against bloodstream form of Trypanosoma brucei rhodesiense EATRO3 assessed as alteration of flagellar pocket at […] after 24 hrs by microscopic analysis; format: functional, organism-based
Outline: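 Live bloodstream-form T. b. rhodesiense EATRO3, cultured in HMI-9 with 20% heat-inactivated FBS at 37 °C and 5% CO2, were treated for 24 h. Flagellar pocket morphology was imaged with Nomarski optics and compared against untreated parasites.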

[4] = test system: Trypanosoma brucei gambiense; assay: Antitrypanosomal activity against bloodstream form of Trypanosoma brucei gambiense ELIANE after 72 hrs by alamar blue assay; format: functional, organism-based; outline: as §1
[5] = Selectivity index, ratio of CC50 for african green monkey Vero cells to EC50 for Trypanosoma brucei gambiense ELIANE; format: toxicity, cell-based; conditions: read-out: Ratio CC50/EC50; outline: as §2

Row | SMILES | pEC50 [1] | selectivity ratio [2] | other results
1 | N=C(N)c1ccc(OCCCCCOc2ccc(C(=N)N)cc2)cc1 | 8.43 | – | –
2 | CCCCCCCCCCCCCCC(CNC(=O)CCC(=O)O)NC(=O)OC(C)(C)C (racemic) | < 5.60 | – | –
3 | CCCCCCCCCCC(CO)NCC (racemic) | 5.96 | – | –
4 | CCCCCCCCCCCCCCC(O)CN1CCN(C)CC1 (racemic) | 6.28 | 23.7 | Activity [3]: Active; pEC50 [4]: 6.37; selectivity ratio [5]: 28.8
5 | CCCCCCCCCCCCCCC(O)CN1CCOCC1 (racemic) | < 5.60 | – | –
6 | CCCCCCCCCCCCCCC(CNCC)NC(=O)OC(C)(C)C (racemic) | 6.15 | 38.8 | –
7 | CCCCCCCCCCCCCCC(COCc1ccccc1)NC(=O)CCC(=O)O (racemic) | < 5.60 | – | –
8 | CCCCCCCCCCCCCCC(CN)NC(=O)OC(C)(C)C (racemic) | 6.02 | 17 | –
9 | CCCCCCCCCCCCCCC(CO)NC(=O)CCCC(=O)O (racemic) | < 5.60 | – | –
10 | Cc1ccc(C(=O)Nc2ccc(S(=O)(=O)O)c3cc(S(=O)(=O)O)cc(S(=O)(=O)O)c23)cc1NC(=O)c1cccc(NC(=O)Nc2cccc(C(=O)Nc3cc(C(=O)Nc4ccc(S(=O)(=O)O)c5cc(S(=O)(=O)O)cc(S(=O)(=O)O)c45)ccc3C)c2)c1 [SURAMIN] | 6.73 | – | –

Continued, in another order:

Row | pEC50 [1] | SMILES | selectivity ratio [2] | other results
11 | < 5.60 | CCCCCCCCCCCCCCC(CNCCCCCC)NC(=O)OC(C)(C)C (racemic) | – | –
12 | 6.23 | CCCCCCCCCCCCCCCCC(CO)NCC (racemic) | 27.7 | Activity [3]: Active; pEC50 [4]: 6.35; selectivity ratio [5]: 35.9
13 | < 5.60 | CCCCCCCCCCCCCCC(O)CNCCCCCC (racemic) | – | –
14 | 6.36 | CCCCCCCCCCCCCCC(O)CNC(C)C (racemic) | 27.1 | Activity [3]: Active; pEC50 [4]: 6.48; selectivity ratio [5]: 35.8
15 | 5.70 | CCCCCCCCCCCCCCC(O)CN(CC)CC (racemic) | 19.9 | –
16 | 5.75 | CCCCCCCCCCCCCCC(O)CN1CCN(CCCC)CC1 (racemic) | – | –
17 | 6.09 | CCCCCCCCCCCCCCC(CO)NCCCC (racemic) | – | –
18 | < 5.60 | CCCCCCCCCCCCCCC(N)CO (racemic) | – | –
19 | 6.14 | CCCCCCCCCCCCCCC(CO)N(CC)CC (racemic) | – | –
20 | 6.10 | CCCCCCCCCCCCCCC(O)CNC1CCCCC1 (racemic) | – | –
21 | 5.94 | CCCCCCCCCCCCCCC(CO)NCC (racemic) | 39.1 | –
22 | < 5.60 | CCCCCCCCCCCCCCC(N)CNCC(=O)O (racemic) | – | –
